Like-named read-outs stand apart in the source and are kept apart here. Where no end group is shown, it is not given here.
Columns and labels:
[1] = test system: CPB, porcine carboxypeptidase; details: cited from earlier work
[2] = test system: rat RBCs; test: Hemolysis assay; type: cell-based; details: 62.5–1000 μg/mL, 37 °C, 30 min
How it was run: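 Rat RBCs in glycine-buffered stabilizing saline were exposed to test peptide at 62.5, 125, 250, 500 or 1000 μg/mL for 30 min at 37 °C in a water bath, then centrifuged. Supernatant absorbance was read at 540 nm. RBCs in stabilizing buffer defined 0% hemolysis and 0.1% SDS (final) defined 100%.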

[3] = test system: HUVECs; test: Wound healing assay; type: cell-based, human; details: 25 μg/mL, 8 h, vs control
How it was run: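 A confluent HUVEC monolayer was scratched with a sterile 200 μL pipette tip and debris washed off with PBS. Medium containing peptide at 25 μg/mL was added, and cells migrated 8 h at 37 °C. Bright-field images were taken at 0 and 8 h and wound areas measured by image analysis. Percent closure was computed from initial area minus 8-h area. Three experiments were run, each in triplicate wells.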

[4] = test system: HUVECs; test: Tube formation assay with H2O2-generated ROS; type: cell-based, human; details: 25 μg/mL, 24 h
How it was run: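 Confluent HUVECs were harvested and seeded at 1 × 10^4 cells per chamber on basement membrane matrix (Geltrex)-coated chamber slides. ROS groups received H2O2 (200 μM solution). Parent and metabolite peptides were each at 25 μg/mL in medium. After 24 h incubation, tubular networks were imaged by bright-field microscopy and tube parameters quantified by image analysis.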

[5] = test system: NIH/3T3; test: Cytotoxicity assay; type: cell-based, mouse; details: NIH/3T3; 6.25–50 μg/mL; 24 h
How it was run: (§1)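 Cells seeded at 10,000 per well and grown 24 h. They were then given medium containing 6.25–50 μg/mL peptide, with medium alone as control, for 24 h at 37 °C, 5% CO2. CCK-8 reagent was added and incubated 1 h at 37 °C, and absorbance read at 450 nm. Cytotoxicity was calculated from the OD values.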

[6] = Cytotoxicity assay; type: cell-based, mouse
How it was run: as §1

[7] = test system: HUVECs; test: Cytotoxicity assay; type: cell-based, human; details: HUVECs; 6.25–50 μg/mL; 24 h
How it was run: as §1

[8] = Cytotoxicity assay; type: cell-based, human
How it was run: as §1

[9] = molecular target: SARS-CoV-2 main protease (M^pro) (SARS-CoV-2 (Wuhan-Hu-1 isolate)) (UniProt P0DTD1)
[10] = molecular target: T1, SARS-CoV-2 main protease (M^pro) (SARS-CoV-2 (Wuhan-Hu-1 isolate), UniProt P0DTD1); test: ITC
[11] = molecular target: T1, SARS-CoV-2 main protease (M^pro); test: cell-based or functional assay

Ac-Tβ4_31-43: peptide metabolite of Ac-Tβ4, amino acids 31-43 (KETIEQEKQAGES; Thymosin beta-4; UniProt P62328 32-44, looked up, fragment)
detected as metabolite of Ac-Tβ4: CPB [1]: D ^a

CC[C@H](C)[C@H](NC(=O)[C@H](CCC(=O)O)NC(=O)[C@H](C)NC(=O)[C@H](CCSC)NC(=O)[C@H](CC(=O)O)NC(=O)[C@@H]1CCCN1C(=O)[C@H](CCCCN)NC(=O)[C@H](CC(=O)O)NC(=O)[C@H](CO)NC(C)=O)C(=O)N[C@@H](CCC(=O)O)C(=O)N[C@@H](CCCCN)C(=O)N[C@@H](Cc1ccccc1)C(=O)N[C@@H](CC(=O)O)C(=O)N[C@@H](CCCCN)C(=O)N[C@@H](CO)C(=O)N[C@@H](CCCCN)C(=O)N[C@@H](CC(C)C)C(=O)N[C@@H](CCCCN)C(=O)N[C@@H](CCCCN)C(=O)N[C@H](C(=O)N[C@@H](CCC(=O)O)C(=O)N[C@H](C(=O)N[C@@H](CCC(N)=O)C(=O)N[C@@H](CCC(=O)O)C(=O)N[C@@H](CCCCN)C(=O)N[C@@H](CC(N)=O)C(=O)N1CCC[C@H]1C(=O)N[C@@H](CC(C)C)C(=O)N1CCC[C@H]1C(=O)N[C@@H](CO)C(=O)N[C@@H](CCCCN)C(=O)N[C@@H](CCC(=O)O)C(=O)N[C@H](C(=O)N[C@H](C(=O)N[C@@H](CCC(=O)O)C(=O)N[C@@H](CCC(N)=O)C(=O)N[C@@H](CCC(=O)O)C(=O)N[C@@H](CCCCN)C(=O)N[C@@H](CCC(N)=O)C(=O)N[C@@H](C)C(=O)NCC(=O)N[C@@H](CCC(=O)O)C(=O)N[C@@H](CO)C(=O)O)[C@@H](C)CC)[C@@H](C)O)[C@@H](C)O)[C@@H](C)O [Ac-Tβ4, Acetyl-thymosin β4]
hemolytic activity, OD values compared to 0.1 % SDS [2]: < 1.5%
wound closure [3]: significantly enhanced wound closure
tube formation under H2O2 (ROS scavenging) [4]: failed to mitigate ROS-induced damage
cytotoxicity [5]: No cytotoxicity
viability [6]: > 90%
cytotoxicity [7]: No cytotoxicity
viability [8]: > 90%

FDKS peptide
IC50 of inhibition of SARS-CoV-2 M^pro, FRET-based enzymatic assay [9]: 63.2 µM

B1: Ac-Tβ_(1-14), acetyl-thymosin β4 (amino acids 1-14) (peptide)
peptide: Ac-SDKPDMAEIEKFDK
Kd [10]: 19.4 µM
dH [10]: 40.3 kcal/mol
stoichiometry N [10]: 1.05
IC50 of inhibition of SARS-CoV-2 M^pro, FRET-based enzymatic assay [11]: 26.1 µM

B2: Ac-Tβ_(1-17), acetyl-thymosin β4 (amino acid 1-17) (peptide)
peptide: Ac-SDKPDMAEIEKFDKSKL
Kd [10]: 22 µM
dH [10]: -11.4 kcal/mol
stoichiometry N [10]: 0.87
IC50 of inhibition of SARS-CoV-2 M^pro, FRET-based enzymatic assay [11]: 22.4 µM

Reference: publication PMC11964602 (Bioactive Materials, 2025)
